One assay concerns the target Ephrin type-B receptor 4 (Homo sapiens, UniProt P54760). Nature of the assay: Inhibition of EPHB4 (unknown origin). Summed up:
(§1)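 Biochemical (cell-free) assay within a panel of 24 protein kinases. Results reported as IC50 values. Procedure as described in earlier work.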

For assay [1], the target named is Mitogen-activated protein kinase kinase kinase 8 (Homo sapiens, UniProt P41279). Nature of the assay: Inhibition of COT (unknown origin). In outline: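 Biochemical (cell-free) assay using a panel of 24 protein kinases. The read-out was the IC50.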
Mitogen-activated protein kinase kinase kinase 8, sequence (P41279 whole entry): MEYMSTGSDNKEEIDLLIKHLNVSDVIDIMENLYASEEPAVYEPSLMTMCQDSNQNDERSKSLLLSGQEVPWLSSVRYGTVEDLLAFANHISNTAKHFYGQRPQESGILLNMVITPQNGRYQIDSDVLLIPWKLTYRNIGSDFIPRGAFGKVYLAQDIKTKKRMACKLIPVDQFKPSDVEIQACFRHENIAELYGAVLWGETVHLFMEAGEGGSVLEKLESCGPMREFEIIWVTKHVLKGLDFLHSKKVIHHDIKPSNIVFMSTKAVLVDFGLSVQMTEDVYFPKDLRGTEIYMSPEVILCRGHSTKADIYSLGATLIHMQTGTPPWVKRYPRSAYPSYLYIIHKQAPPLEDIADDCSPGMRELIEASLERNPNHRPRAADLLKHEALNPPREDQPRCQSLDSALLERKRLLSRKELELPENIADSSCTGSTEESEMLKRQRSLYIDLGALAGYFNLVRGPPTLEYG
Assay [2] addresses Cyclin-dependent kinase 4/cyclin D1 (Homo sapiens, UniProt P11802). Nature of the assay: Inhibition of CDK4/cyclin-D1 (unknown origin). The format is protein-complex assay. Summed up:
as §1

Assay [3] deals with Serine/threonine-protein kinase B-raf (Homo sapiens, UniProt P15056, V600E). Put plainly: Inhibition of B-RAF V600E mutant (unknown origin). Summed up: as §1
Serine/threonine-protein kinase B-raf, sequence (P15056 2-766 V600E limits assumed): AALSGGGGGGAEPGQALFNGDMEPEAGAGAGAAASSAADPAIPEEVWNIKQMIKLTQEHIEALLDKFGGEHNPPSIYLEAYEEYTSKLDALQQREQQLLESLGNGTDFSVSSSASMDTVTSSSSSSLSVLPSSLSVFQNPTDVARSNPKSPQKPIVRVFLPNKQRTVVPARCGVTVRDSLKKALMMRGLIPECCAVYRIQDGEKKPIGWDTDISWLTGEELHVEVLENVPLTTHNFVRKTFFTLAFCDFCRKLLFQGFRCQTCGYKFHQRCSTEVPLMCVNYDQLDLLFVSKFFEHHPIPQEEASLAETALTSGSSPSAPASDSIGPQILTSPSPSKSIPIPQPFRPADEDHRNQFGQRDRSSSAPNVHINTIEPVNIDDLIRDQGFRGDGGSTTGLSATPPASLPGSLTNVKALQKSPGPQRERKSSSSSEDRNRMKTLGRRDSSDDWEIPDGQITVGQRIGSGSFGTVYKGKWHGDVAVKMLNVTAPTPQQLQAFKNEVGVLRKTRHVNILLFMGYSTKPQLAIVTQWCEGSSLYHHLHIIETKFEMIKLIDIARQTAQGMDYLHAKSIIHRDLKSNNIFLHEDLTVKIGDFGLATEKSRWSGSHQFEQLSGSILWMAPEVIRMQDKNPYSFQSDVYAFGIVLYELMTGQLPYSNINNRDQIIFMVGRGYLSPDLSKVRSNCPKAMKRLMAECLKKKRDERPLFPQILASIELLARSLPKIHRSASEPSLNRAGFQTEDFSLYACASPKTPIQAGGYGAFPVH
Assay [4] has as its target T1, NUAK family SNF1-like kinase 1 (Homo sapiens, UniProt O60285).
T1 sequence (O60285 whole entry): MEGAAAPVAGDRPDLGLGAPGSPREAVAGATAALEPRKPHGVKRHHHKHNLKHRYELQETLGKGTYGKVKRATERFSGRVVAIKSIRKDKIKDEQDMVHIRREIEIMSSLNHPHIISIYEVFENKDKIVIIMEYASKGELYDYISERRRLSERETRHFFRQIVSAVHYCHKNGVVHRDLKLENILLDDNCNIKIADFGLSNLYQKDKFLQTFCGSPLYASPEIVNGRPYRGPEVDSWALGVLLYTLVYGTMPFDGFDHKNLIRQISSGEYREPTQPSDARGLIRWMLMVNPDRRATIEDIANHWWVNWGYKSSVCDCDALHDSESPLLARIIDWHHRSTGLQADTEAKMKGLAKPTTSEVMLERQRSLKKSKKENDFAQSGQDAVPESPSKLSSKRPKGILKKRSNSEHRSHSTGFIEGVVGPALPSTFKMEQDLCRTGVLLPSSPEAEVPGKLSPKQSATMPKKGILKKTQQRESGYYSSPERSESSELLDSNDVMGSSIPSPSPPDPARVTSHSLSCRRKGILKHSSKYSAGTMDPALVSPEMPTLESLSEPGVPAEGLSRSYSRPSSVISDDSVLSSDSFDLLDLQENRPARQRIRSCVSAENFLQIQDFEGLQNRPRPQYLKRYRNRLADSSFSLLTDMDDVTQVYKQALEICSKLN
Put plainly: Inhibition of ARK5 (unknown origin). Summed up:
as §1

Assay [5] has as its target Platelet-derived growth factor receptor beta (Homo sapiens, UniProt P09619). Put plainly: Inhibition of PDGFR-beta (unknown origin).
Assay [6] has as its target Insulin-like growth factor 1 receptor (Homo sapiens, UniProt P08069). Nature of the assay: Inhibition of IGF1R (unknown origin). In outline: as §1
Assay [7] deals with Cyclin-dependent kinase 2/cyclin A (Homo sapiens, UniProt P24941). Put plainly: Inhibition of CDK2/cyclin-A (unknown origin). It counts as protein-complex assay. In outline:
as §1

For assay [8], the target named is Serine/threonine-protein kinase PLK1 (Homo sapiens, UniProt P53350). Put plainly: Inhibition of PLK1 (unknown origin). Summed up: as §1
Serine/threonine-protein kinase PLK1, sequence (P53350 whole entry): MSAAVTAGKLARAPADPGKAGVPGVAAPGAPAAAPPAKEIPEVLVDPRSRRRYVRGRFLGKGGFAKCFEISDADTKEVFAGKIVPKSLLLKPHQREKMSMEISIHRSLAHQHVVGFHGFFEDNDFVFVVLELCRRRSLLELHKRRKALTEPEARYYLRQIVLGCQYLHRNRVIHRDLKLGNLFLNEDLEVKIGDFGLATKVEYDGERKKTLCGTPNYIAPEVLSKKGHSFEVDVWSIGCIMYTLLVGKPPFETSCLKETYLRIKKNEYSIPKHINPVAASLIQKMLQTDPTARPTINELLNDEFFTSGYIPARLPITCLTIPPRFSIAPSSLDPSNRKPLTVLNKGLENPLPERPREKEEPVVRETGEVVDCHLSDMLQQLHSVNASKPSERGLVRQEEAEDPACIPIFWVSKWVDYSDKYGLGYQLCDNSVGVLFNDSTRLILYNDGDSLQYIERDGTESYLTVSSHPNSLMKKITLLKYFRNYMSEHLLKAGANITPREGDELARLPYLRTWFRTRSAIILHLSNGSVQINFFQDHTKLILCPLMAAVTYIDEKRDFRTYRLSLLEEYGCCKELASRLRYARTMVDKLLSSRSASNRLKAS
Assay [9] has as its target Casein kinase II subunit alpha (Homo sapiens, UniProt P68400). Nature of the assay: Inhibition of CK2-alpha1 (unknown origin). In outline:
as §1

For assay [10], the target named is RAC-alpha serine/threonine-protein kinase (Homo sapiens, UniProt P31749). Put plainly: Inhibition of AKT1 (unknown origin). In outline: as §1

One may read the IC50 as the midpoint of a concentration-inhibition curve. Read a high IC50 as weaker potency.

Insulin-like growth factor 1 receptor, sequence (P08069 31-736 limits assumed): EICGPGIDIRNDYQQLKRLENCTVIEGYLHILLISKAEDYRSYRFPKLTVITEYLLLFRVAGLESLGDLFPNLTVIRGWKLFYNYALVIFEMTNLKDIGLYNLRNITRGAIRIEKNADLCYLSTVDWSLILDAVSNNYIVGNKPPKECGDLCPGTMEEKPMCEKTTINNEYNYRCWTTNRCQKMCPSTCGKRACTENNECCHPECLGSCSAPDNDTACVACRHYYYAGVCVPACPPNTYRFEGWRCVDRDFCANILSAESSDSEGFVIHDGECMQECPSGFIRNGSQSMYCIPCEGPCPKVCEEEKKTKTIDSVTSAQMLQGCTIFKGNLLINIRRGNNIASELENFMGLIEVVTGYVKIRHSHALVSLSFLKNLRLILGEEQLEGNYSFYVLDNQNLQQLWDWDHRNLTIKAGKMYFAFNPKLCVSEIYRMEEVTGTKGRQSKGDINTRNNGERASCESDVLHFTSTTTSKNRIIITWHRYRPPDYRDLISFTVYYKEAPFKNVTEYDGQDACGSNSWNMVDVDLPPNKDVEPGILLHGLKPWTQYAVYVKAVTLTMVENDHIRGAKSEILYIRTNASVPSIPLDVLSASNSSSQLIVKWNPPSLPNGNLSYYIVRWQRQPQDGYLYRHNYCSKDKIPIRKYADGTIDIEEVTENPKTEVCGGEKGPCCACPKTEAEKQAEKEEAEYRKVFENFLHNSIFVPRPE
Insulin-like growth factor 1 receptor, sequence (P08069 741-1367 limits assumed): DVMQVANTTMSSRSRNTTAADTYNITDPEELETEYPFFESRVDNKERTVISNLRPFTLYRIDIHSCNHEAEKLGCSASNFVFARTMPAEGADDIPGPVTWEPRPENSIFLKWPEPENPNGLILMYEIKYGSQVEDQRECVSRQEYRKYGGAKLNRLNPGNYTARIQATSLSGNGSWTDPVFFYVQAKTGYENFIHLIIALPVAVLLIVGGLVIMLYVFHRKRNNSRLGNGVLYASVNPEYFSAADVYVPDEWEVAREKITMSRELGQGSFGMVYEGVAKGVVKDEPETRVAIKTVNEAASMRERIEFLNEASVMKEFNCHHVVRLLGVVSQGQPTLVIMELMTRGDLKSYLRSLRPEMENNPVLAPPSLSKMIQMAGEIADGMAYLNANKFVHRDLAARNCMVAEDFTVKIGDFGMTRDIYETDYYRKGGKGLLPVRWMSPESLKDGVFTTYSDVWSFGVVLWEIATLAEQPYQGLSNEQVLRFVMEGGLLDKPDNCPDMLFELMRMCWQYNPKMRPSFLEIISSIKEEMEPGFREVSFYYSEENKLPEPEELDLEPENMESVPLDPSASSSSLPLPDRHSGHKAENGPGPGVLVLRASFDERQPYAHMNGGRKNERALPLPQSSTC
Cyclin-dependent kinase 4/cyclin D1, sequence (P11802 whole entry): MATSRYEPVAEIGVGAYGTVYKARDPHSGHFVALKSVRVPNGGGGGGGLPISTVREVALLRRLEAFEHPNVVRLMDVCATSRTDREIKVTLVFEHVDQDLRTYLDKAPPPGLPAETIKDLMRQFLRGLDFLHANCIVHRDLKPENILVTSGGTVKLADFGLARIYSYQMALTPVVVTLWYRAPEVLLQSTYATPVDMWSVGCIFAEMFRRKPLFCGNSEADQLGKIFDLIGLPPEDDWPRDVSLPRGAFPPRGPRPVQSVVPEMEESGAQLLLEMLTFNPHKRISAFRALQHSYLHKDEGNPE
Cyclin-dependent kinase 4/cyclin D1, sequence (P24385 whole entry, further chain): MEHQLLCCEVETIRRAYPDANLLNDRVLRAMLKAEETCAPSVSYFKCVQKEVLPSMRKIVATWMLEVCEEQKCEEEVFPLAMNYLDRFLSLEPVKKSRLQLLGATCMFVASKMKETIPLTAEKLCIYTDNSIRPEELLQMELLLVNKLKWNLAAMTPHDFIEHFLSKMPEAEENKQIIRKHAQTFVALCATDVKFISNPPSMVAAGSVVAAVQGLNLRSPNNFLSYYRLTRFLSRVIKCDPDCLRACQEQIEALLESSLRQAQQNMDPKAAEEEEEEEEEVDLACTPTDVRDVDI
Ephrin type-B receptor 4, sequence (P54760 whole entry): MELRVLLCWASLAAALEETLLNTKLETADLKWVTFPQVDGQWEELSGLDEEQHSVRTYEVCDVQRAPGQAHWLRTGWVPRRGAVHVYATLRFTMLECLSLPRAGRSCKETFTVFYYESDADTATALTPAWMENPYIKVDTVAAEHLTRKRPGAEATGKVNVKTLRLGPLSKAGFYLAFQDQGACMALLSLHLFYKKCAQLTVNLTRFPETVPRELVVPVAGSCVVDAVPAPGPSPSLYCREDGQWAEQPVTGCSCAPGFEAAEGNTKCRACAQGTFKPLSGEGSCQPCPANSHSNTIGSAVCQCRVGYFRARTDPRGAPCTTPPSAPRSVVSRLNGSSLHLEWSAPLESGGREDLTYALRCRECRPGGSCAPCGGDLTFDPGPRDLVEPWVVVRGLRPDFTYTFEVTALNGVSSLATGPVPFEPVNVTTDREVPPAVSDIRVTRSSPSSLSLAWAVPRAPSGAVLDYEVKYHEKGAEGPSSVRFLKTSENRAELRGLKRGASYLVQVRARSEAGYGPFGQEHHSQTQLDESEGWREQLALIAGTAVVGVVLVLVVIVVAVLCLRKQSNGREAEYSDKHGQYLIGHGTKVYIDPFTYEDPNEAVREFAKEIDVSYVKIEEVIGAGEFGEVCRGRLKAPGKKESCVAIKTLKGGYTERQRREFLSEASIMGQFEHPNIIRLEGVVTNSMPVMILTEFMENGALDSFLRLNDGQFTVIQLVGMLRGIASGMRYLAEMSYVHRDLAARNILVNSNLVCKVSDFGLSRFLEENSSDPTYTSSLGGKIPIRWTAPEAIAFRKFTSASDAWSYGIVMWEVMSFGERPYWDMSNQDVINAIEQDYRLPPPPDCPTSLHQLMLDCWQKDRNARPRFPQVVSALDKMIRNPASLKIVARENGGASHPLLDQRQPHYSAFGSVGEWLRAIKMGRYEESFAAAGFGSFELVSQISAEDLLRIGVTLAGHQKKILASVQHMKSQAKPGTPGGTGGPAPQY

For the molecule `O=C1N/C=C/c2ccc(c(Br)c2)Oc2cc(cc(Br)c2O)CCNC(=O)/C(=N/O)Cc2ccc(c(Br)c2)Oc2cc(cc(Br)c2O)C/C1=N\O` [BASTADIN 7], the IC50 on Ephrin type-B receptor 4 amounted to 7700 nM; in [1], 3300 nM; in assay [2] it was 2600 nM; in [3], 4400 nM; in assay [4], 3200 nM; in assay [5] it was 10200 nM. This molecule gave an IC50 in assay [6] of 1700 nM.

As to `O=C(NCCc1ccc(O)c(Br)c1)/C(Cc1cc(Br)c(O)c(Oc2ccc(CCNC(=O)/C(Cc3cc(Br)c(O)c(-c4cc(C/C(=N\O)C(=O)NCCc5ccc(O)c(Br)c5)cc(Br)c4O)c3)=N/O)cc2Br)c1)=N/O` [SESQUIBASTADIN 1], the IC50 at Ephrin type-B receptor 4 was determined as 3400 nM; in assay [1] it was 1300 nM; in assay [2] it was 1400 nM; in assay [7], 6500 nM; in assay [3], 1700 nM; in assay [4], 1700 nM. Moreover, the 50% inhibitory concentration (IC50) in assay [8] stood at 6400 nM; in [5] it was 4000 nM; in assay [6], 1000 nM.

On to `O=C(NCCc1ccc(O)c(Br)c1)/C(Cc1cc(Br)c(O)c(-c2cc(C/C(=N/O)C(=O)NCCc3ccc(O)c(Br)c3)cc(Br)c2O)c1)=N\O` [BASTADIN 3], for which the IC50 in [1] stood at 1600 nM; in assay [2] it was 1500 nM; in assay [9] it was 4100 nM; in assay [7], 1600 nM; in [3], 2700 nM; in assay [4], 1800 nM. The IC50 in assay [10] is 1900 nM; in [8] it was 3900 nM; in assay [6], 2300 nM.

The values are drawn from ChEMBL document CHEMBL2331160, “Trimeric hemibastadin congener from the marine sponge Ianthella basta” (J Nat Prod, 2013).
